A short description of series [1]: Inhibition of wild type HIV-1 3B reverse transcriptase infected in human MT4 cells assessed as inhibition of viral replication after 5 days by cell titer glo based luciferase reporter gene assay. Particulars: Human immunodeficiency virus 1, 3B, MT4, 120 h.
Series [2] in a line: Cytotoxicity against human MT4 cells assessed as decrease in cell viability after 5 days by cell titer glo based luciferase reporter gene assay. Format: toxicity. The essentials: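 Mock-infected MT-4 cells (pre-treated with RPMI) in complete RPMI (10% FBS, 1% P/S) received 1:3 serial DMSO dilutions of compound, further diluted 200-fold into medium, in a 384-well format. Incubated 5 days at 37 °C in a humidified incubator. Viability was read as CellTiter-Glo luminescence. CC50 is the concentration giving a 50% fall in signal, from a sigmoidal dose-response fit.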

Series [3] can be described thus: Selectivity index, ratio of CC50 for human MT4 cells to EC50 for wild type HIV-1 3B reverse transcriptase infected in human MT4 cells. The settings on record: read-out: Ratio CC50/EC50. It counts as toxicity, cell-based.
Series [4] can be described thus: Inhibition of wild type HIV-1 3B reverse transcriptase infected in human MT4 cells assessed as inhibition of virus-induced cytopathic effect after 5 days incubation by Cell Titer Glo luminescence assay. The settings on record: Human immunodeficiency virus 1, 3B.

As to `N#Cc1ccc(Nc2nc(C(=O)c3ccc(C#N)cc3)ncc2Br)cc1`, in series [1], the EC50 amounted to 27.7 µM. The CC50 at 120 h in series [2] was more than 57 µM. Moreover, in series [3], the selectivity ratio is more than 2.06.
For `COc1cc(F)c(C(=O)c2nc(Nc3ccc(C#N)cc3Br)ncc2Br)c(F)c1` the same measures were 18.9 µM, more than 57 µM and more than 3.02.
With `N#Cc1ccc(Nc2nccc(C(=O)c3ccc(C#N)cc3)n2)cc1`, the EC50 in series [1] was 4.5 µM. Also, in series [2], the CC50 at 120 h is more than 57 µM. Also, in series [3], the selectivity ratio is more than 12.7.
For `N#Cc1ccc(C(=O)c2nccc(Cl)n2)cc1` the same measures were more than 57 µM, 16.5 µM and less than 0.29.
With `COc1cc(F)c(C(=O)c2ccnc(Cl)n2)c(F)c1`, the EC50 in series [1] was more than 57 µM. The CC50 at 120 h in series [2] was more than 57 µM. The selectivity ratio in series [3] was determined as 1.
As to `O=C(c1ccnc(Cl)n1)c1c(F)cc(Br)cc1F`, the EC50 in series [1] was more than 57 µM. Moreover, the CC50 at 120 h in series [2] was more than 57 µM. In addition, in series [3], the selectivity ratio is 1.
Take `N#Cc1ccc(Nc2ccnc(C(O)c3ccc(C#N)cc3)n2)cc1` (stereo not given): the EC50 in series [1] was more than 57 µM. Moreover, in series [2], the CC50 at 120 h is more than 57 µM. Also, the selectivity ratio in series [3] amounted to 1.
Turning to `COc1ccc(C(=O)c2nc(Nc3ccc(C#N)cc3)ncc2Br)cc1`, the EC50 in series [1] was more than 57 µM. For the same compound, the CC50 at 120 h in series [2] was 2.45 µM. The selectivity ratio in series [3] is less than 0.04.
For `COc1cc(F)c(C(=O)c2ccnc(Nc3ccc(C#N)cc3)n2)c(F)c1` the same measures were 0.004 µM, more than 57 µM and more than 14200.
`COc1ccc(C(=O)c2ccnc(Nc3ccc(C#N)cc3)n2)cc1`: the EC50 in series [1] turned out to be 0.814 µM; in series [4] it was 0.239 µM. In addition, the CC50 at 120 h in series [2] was more than 57 µM. Moreover, the selectivity ratio in series [3] is more than 70.
For `N#Cc1ccc(Nc2ccnc(C(=O)c3ccc(C#N)cc3)n2)cc1`, the EC50 in series [1] was 43 µM. In addition, the CC50 at 120 h in series [2] is more than 57 µM. In addition, the selectivity ratio in series [3] is more than 1.33.
For `N#Cc1cc(F)c(C(=O)c2ccnc(Cl)n2)c(F)c1` the same measures were more than 57 µM, 30.5 µM and less than 0.54.
With `O=C(c1ccnc(Cl)n1)c1c(F)cc(F)cc1F`, in series [1], the EC50 was more than 57 µM. In series [2], the CC50 at 120 h worked out at 40.1 µM. Also, the selectivity ratio in series [3] was less than 0.7.
For `COc1ccc(C(=O)c2ccnc(Cl)n2)cc1` the same measures were more than 57 µM, 39.6 µM and less than 0.69.
For `COc1cc(F)c(C(=O)c2nc(Nc3ccc(C#N)cc3)ncc2Br)c(F)c1` the same measures were 0.069 µM, 38.7 µM and 561.
For `N#Cc1ccc(Nc2cc(F)c(C(=O)c3ccnc(Nc4ccc(C#N)cc4)n3)c(F)c2)cc1` the same measures were 0.31 µM, 51.9 µM and 167.
For `N#Cc1ccc(C(=O)c2ccnc(Cl)n2)cc1`, the EC50 in series [1] is more than 57 µM. For the same compound, the CC50 at 120 h in series [2] was determined as 31.9 µM. For the same compound, the selectivity ratio in series [3] is less than 0.56.
For `N#Cc1ccc(Nc2ncc(Br)c(C(=O)c3ccc(C#N)cc3)n2)cc1` the same measures were 7.4 µM, more than 57 µM and more than 7.7.
For `N#Cc1ccc(Nc2ncc(Br)c(C(=O)c3c(F)cc(O)cc3F)n2)cc1` the same measures were more than 57 µM, more than 57 µM and 1.
As for `N#Cc1ccc(Nc2nccc(C(=O)c3c(F)cc(F)cc3F)n2)cc1`, in series [1], the EC50 is 0.034 µM. The CC50 at 120 h in series [2] was more than 57 µM. Besides, in series [3], the selectivity ratio was more than 1680.
`N#Cc1ccc(Nc2nccc(C(O)c3ccc(C#N)cc3)n2)cc1` (stereo not given): the EC50 in series [1] worked out at 3.7 µM. For the same compound, the CC50 at 120 h in series [2] is more than 57 µM. Further, in series [3], the selectivity ratio is more than 15.4.
For `N#Cc1ccc(Nc2nccc(C(=O)c3c(F)cc(C#N)cc3F)n2)cc1` the same measures were 0.051 µM, more than 57 µM and more than 1120.
On to `O=C1Nc2ccc(Cl)cc2[C@@](C#CC2CC2)(C(F)(F)F)O1` [EFAVIRENZ], for which the EC50 in series [1] came out at 0.001 µM. The CC50 at 120 h in series [2] was determined as 20.6 µM.
Regarding `Cc1cc(C#N)cc(C)c1Oc1nc(Nc2ccc(C#N)cc2)nc(N)c1Br` [ETRAVIRINE], in series [2], the CC50 at 120 h turned out to be 5.88 µM.

For the origin of these results see ChEMBL document CHEMBL3865796, “Novel (2,6-difluorophenyl)(2-(phenylamino)pyrimidin-4-yl)methanones with restricted conformation as potent non-nucleoside reverse transcriptase inhibitors against HIV-1” (Eur J Med Chem, 2016).
